Experimental data: ChEMBL document CHEMBL1131099, “Biologically active oligodeoxyribonucleotides. 5. 5'-End-substituted d(TGGGAG) possesses anti-human immunodeficiency virus type 1 activity by forming a G-quadruplex structure” (J Med Chem, 1998)

Experiments:
MT4 [1] = assay: Cytotoxicity was measured against MT-4 cells using MTT assay.; type: functional; settings: Homo sapiens
MT4 [2] = assay: In vitro inhibitory activity for cytopathicities induced by HIV-1III B against MT-4 cells.; type: functional, cell-based; settings: Homo sapiens
Method in brief: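 Exponentially growing MT-4 cells were pelleted (140g, 5 min), infected in a small volume of RPMI-1640 with 100 TCID50 HIV-1 IIIB for 1 h, washed, and plated at 2.5 × 10⁴ cells/well with serial oligonucleotide dilutions. Viability was read by MTT at day 6. IC50 was taken from dose-response curves, as the mean of duplicate or quadruplicate ± SD.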

SMILES | CC50 (MT4 [1]) [µM] | IC50 (MT4 [2]) [µM]
Cc1cn([C@H]2C[C@H](OP(=O)(O)OC[C@H]3O[C@@H](n4cnc5c(=O)[nH]c(N)nc54)C[C@@H]3OP(=O)(O)OC[C@H]3O[C@@H](n4cnc5c(=O)[nH]c(N)nc54)C[C@@H]3OP(=O)(O)OC[C@H]3O[C@@H](n4cnc5c(=O)[nH]c(N)nc54)C[C@@H]3OP(=O)(O)OC[C@H]3O[C@@H](n4cnc5c(N)ncnc54)C[C@@H]3OP(=O)(O)OC[C@H]3O[C@@H](n4cnc5c(=O)[nH]c(N)nc54)C[C@@H]3O)[C@@H](COC(c3ccccc3)(c3ccccc3)c3ccccc3)O2)c(=O)[nH]c1=O | 23 | 0.8
Cc1cn([C@H]2C[C@H](OP(=O)(O)OC[C@H]3O[C@@H](n4cnc5c(O)nc(N)nc54)C[C@@H]3O)[C@@H](COCc3ccc(OCc4ccccc4)c(OCc4ccccc4)c3)O2)c(=O)[nH]c1=O | > 100 | > 100
Cc1cn([C@H]2C[C@H](OP(=O)(O)OC[C@H]3O[C@@H](n4cnc5c(=O)[nH]c(N)nc54)C[C@@H]3OP(=O)(O)OC[C@H]3O[C@@H](n4cnc5c(=O)[nH]c(N)nc54)C[C@@H]3OP(=O)(O)OC[C@H]3O[C@@H](n4cnc5c(=O)[nH]c(N)nc54)C[C@@H]3OP(=O)(O)OC[C@H]3O[C@@H](n4cnc5c(N)ncnc54)C[C@@H]3OP(=O)(O)OC[C@H]3O[C@@H](n4cnc5c(=O)[nH]c(N)nc54)C[C@@H]3O)[C@@H](COCc3ccc4ccccc4c3)O2)c(=O)[nH]c1=O | > 40 | 2
Cc1cn([C@H]2C[C@H](OP(=O)(O)OC[C@H]3O[C@@H](n4cnc5c(=O)[nH]c(N)nc54)C[C@@H]3OP(=O)(O)OC[C@H]3O[C@@H](n4cnc5c(=O)[nH]c(N)nc54)C[C@@H]3OP(=O)(O)OC[C@H]3O[C@@H](n4cnc5c(=O)[nH]c(N)nc54)C[C@@H]3OP(=O)(O)OC[C@H]3O[C@@H](n4cnc5c(N)ncnc54)C[C@@H]3OP(=O)(O)OC[C@H]3O[C@@H](n4cnc5c(=O)[nH]c(N)nc54)C[C@@H]3O)[C@@H](COCc3ccc(OCc4ccccc4)c(OCc4ccccc4)c3)O2)c(=O)[nH]c1=O | > 40 | 0.37
Cc1cn([C@H]2C[C@H](OP(=O)(O)OC[C@H]3O[C@@H](n4cnc5c(=O)[nH]c(N)nc54)C[C@@H]3OP(=O)(O)OC[C@H]3O[C@@H](n4cnc5c(=O)[nH]c(N)nc54)C[C@@H]3OP(=O)(O)OC[C@H]3O[C@@H](n4cnc5c(=O)[nH]c(N)nc54)C[C@@H]3OP(=O)(O)OC[C@H]3O[C@@H](n4cnc5c(N)ncnc54)C[C@@H]3OP(=O)(O)OC[C@H]3O[C@@H](n4cnc5c(=O)[nH]c(N)nc54)C[C@@H]3O)[C@@H](COCc3ccc4ccc5cccc6ccc3c4c56)O2)c(=O)[nH]c1=O | > 40 | 1.8
Cc1cn([C@H]2C[C@H](OP(=O)(O)OC[C@H]3O[C@@H](n4cnc5c(O)nc(N)nc54)C[C@@H]3OP(=O)(O)OC[C@H]3O[C@@H](n4cnc5c(O)nc(N)nc54)C[C@@H]3OP(=O)(O)OC[C@H]3O[C@@H](n4cnc5c(O)nc(N)nc54)C[C@@H]3OP(=O)(O)OC[C@H]3O[C@@H](n4cnc5c(N)ncnc54)C[C@@H]3O)[C@@H](COCc3ccc(OCc4ccccc4)c(OCc4ccccc4)c3)O2)c(=O)[nH]c1=O | > 40 | 1.9
Cc1cn([C@H]2C[C@H](OP(=O)(O)OC[C@H]3O[C@@H](n4cnc5c(=O)[nH]c(N)nc54)C[C@@H]3OP(=O)(O)OC[C@H]3O[C@@H](n4cnc5c(=O)[nH]c(N)nc54)C[C@@H]3OP(=O)(O)OC[C@H]3O[C@@H](n4cnc5c(=O)[nH]c(N)nc54)C[C@@H]3OP(=O)(O)OC[C@H]3O[C@@H](n4cnc5c(N)ncnc54)C[C@@H]3OP(=O)(O)OC[C@H]3O[C@@H](n4cnc5c(=O)[nH]c(N)nc54)C[C@@H]3O)[C@@H](COCc3ccccc3)O2)c(=O)[nH]c1=O | > 40 | > 40
Cc1cn([C@H]2C[C@H](OP(=O)(O)OC[C@H]3O[C@@H](n4cc(C)c(=O)[nH]c4=O)C[C@@H]3OP(=O)(O)OC[C@H]3O[C@@H](n4cnc5c(O)nc(N)nc54)C[C@@H]3OP(=O)(O)OC[C@H]3O[C@@H](n4cnc5c(O)nc(N)nc54)C[C@@H]3O)[C@@H](COCc3ccc(OCc4ccccc4)c(OCc4ccccc4)c3)O2)c(=O)[nH]c1=O | 33 | > 50
Cc1cn([C@H]2C[C@H](OP(=O)(O)OC[C@H]3O[C@@H](n4cnc5c(=O)[nH]c(N)nc54)C[C@@H]3OP(=O)(O)OC[C@H]3O[C@@H](n4cnc5c(=O)[nH]c(N)nc54)C[C@@H]3OP(=O)(O)OC[C@H]3O[C@@H](n4cnc5c(=O)[nH]c(N)nc54)C[C@@H]3OP(=O)(O)OC[C@H]3O[C@@H](n4cnc5c(N)ncnc54)C[C@@H]3OP(=O)(O)OC[C@H]3O[C@@H](n4cnc5c(=O)[nH]c(N)nc54)C[C@@H]3O)[C@@H](COCc3cc(OCc4ccccc4)cc(OCc4ccccc4)c3)O2)c(=O)[nH]c1=O | > 40 | 0.49
Cc1cn([C@H]2C[C@H](OP(=O)(O)OC[C@H]3O[C@@H](n4cnc5c(O)nc(N)nc54)C[C@@H]3OP(=O)(O)OC[C@H]3O[C@@H](n4cnc5c(O)nc(N)nc54)C[C@@H]3OP(=O)(O)OC[C@H]3O[C@@H](n4cnc5c(O)nc(N)nc54)C[C@@H]3O)[C@@H](COCc3ccc(OCc4ccccc4)c(OCc4ccccc4)c3)O2)c(=O)[nH]c1=O | > 40 | 4.6
Cc1cn([C@H]2C[C@H](OP(=O)(O)OC[C@H]3O[C@@H](n4cnc5c(=O)[nH]c(N)nc54)C[C@@H]3OP(=O)(O)OC[C@H]3O[C@@H](n4cnc5c(=O)[nH]c(N)nc54)C[C@@H]3OP(=O)(O)OC[C@H]3O[C@@H](n4cnc5c(=O)[nH]c(N)nc54)C[C@@H]3OP(=O)(O)OC[C@H]3O[C@@H](n4cnc5c(=O)[nH]c(N)nc54)C[C@@H]3OP(=O)(O)OC[C@H]3O[C@@H](n4cnc5c(=O)[nH]c(N)nc54)C[C@@H]3O)[C@@H](COCc3ccc(OCc4ccccc4)c(OCc4ccccc4)c3)O2)c(=O)[nH]c1=O | > 40 | 0.26
